Values joined by “and” are separate entries in the source; they are usually repeats but may differ in a detail not shown here. Identical values can stand only once.
Experiments:
[1] = target: T1, Δ^1–28 L-PGDS (Homo sapiens, UniProt P41222); test: Intrinsic tryptophan fluorescence quenching assay; assay type: binding; conditions: compound 20 μM, L-PGDS 1.5 μM, pH 8.0; mean ± SE
T1 sequence (P41222 29-190): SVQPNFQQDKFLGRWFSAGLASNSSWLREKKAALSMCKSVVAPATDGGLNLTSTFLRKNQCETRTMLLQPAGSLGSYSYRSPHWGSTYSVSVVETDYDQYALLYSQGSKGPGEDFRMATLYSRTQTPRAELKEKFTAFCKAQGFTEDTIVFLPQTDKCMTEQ
Method in brief: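 Recombinant human Δ1–28 L-PGDS, delipidated on hydroxypropyl-beaded dextran (1 h, 37 °C), used at 1.5 μM in 5 mM Tris–HCl pH 8.0. Test compound (2 mM DMSO stock) added at 20 μM final; equilibrated 30 min at 25 °C. Tryptophan fluorescence read at ex/em 282/340 nm and corrected for nonspecific effects with N-acetyl-L-tryptophanamide (1.5 μM). Reported relative to vehicle; ≥3 independent assays.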

[2] = target: T1, Δ^1–28 L-PGDS; test: Fluorescence displacement binding assay; conditions: for Binding to Δ^1–28 L-PGDS, DAUDA displacement: DAUDA probe
[3] = target: T1, Δ^1–28 L-PGDS; test: Determination of fluorescent probe binding affinity
[4] = target: L-PGDS; conditions: known high-affinity L-PGDS ligand; ref Breustedt et al., 2006; cited from earlier work
[5] = DAUDA (500 nM) displacement, L-PGDS 3 μM, pH 7.6, 25 °C, mean ± SE
[6] = Ki, DAUDA (500 nM) displacement, L-PGDS 3 μM, pH 7.6, 25 °C, mean ± SE

Molecule | Quenching (%), fluorescence reduction relative to vehicle-treated Δ^1–28 L-PGDS [1] | Ki [2, 6] | also measured
11-hydroxy-Δ^9-tetrahydrocannabinol [11-OH-THC] | 9.7 ± 1.3% |  | Ki [2, 5]: 61 ± 14 µM; Ki ([2]; DAUDA displacement): 61 ± 14 µM
CCCCC/C=C\C/C=C\C/C=C\C/C=C\CCCC(=O)OC(CO)CO [2-AG, 2-arachidonoylglycerol] | −0.8 ± 3.0% | > 200 µM | Binding to Δ^1–28 L-PGDS, DAUDA displacement [2]: did not bind
CCCCC/C=C\C/C=C\C/C=C\C/C=C\CCCC(=O)NCCO [AEA, N-arachidonoylethanolamine] | 3.1 ± 3.3% | > 200 µM | Affinity for Δ^1–28 L-PGDS, ANS displacement ([2]; ANS probe (500 nM)): lack of affinity; Binding to Δ^1–28 L-PGDS, DAUDA displacement [2]: did not bind
CCCCCCC(C)(C)c1cc(O)c2c(c1)OC(C)(C)[C@@H]1CC=C(C(=O)O)C[C@@H]21 [AJA, ajulemic acid] | 21.9 ± 2.9% | 2.2 µM and 2.3 µM | 
O=S(=O)(O)c1cccc2cccc(Nc3ccccc3)c12 [ANS, 1-anilinonaphthalene-8-sulfonic acid] |  |  | Kd [3]: 3.4 ± 0.8 µM
C=C(C)[C@@H]1CCC(C)=C[C@H]1c1c(O)cc(CCCCC)cc1O [CBD, cannabidiol] | 7.2 ± 2.1% | 77.9 ± 3.9 µM | 
CN(C)c1cccc2c(S(=O)(=O)NCCCCCCCCCCC(=O)O)cccc12 [DAUDA, 11-(dansylamino)undecanoic acid] |  |  | Kd [3]: 0.96 ± 0.08 µM
CCCCCCC(CCCCCCCCCCC(=O)O)N(C)c1ccc([N+](=O)[O-])c2nonc12 (centres unmarked) [NBD-stearate, 12-N-methyl-(7-nitrobenz-2-oxa-1,3-diazo)aminostearic acid] |  |  | Binding of fluorescent probe ([3]; L-PGDS 1 μM titrated with probe): did not exhibit appreciable binding
CCCCCCCC/C=C\CCCCCCCC(=O)NCCO [OEA, oleoylethanolamide] | −0.9 ± 2.1% | > 200 µM | Binding to Δ^1–28 L-PGDS, DAUDA displacement [2]: did not display any appreciable binding
CCCCCCCC/C=C\CCCCCCCC(=O)O [OLA, oleic acid] | 15.1 ± 3.7% | 1.8 ± 0.9 µM | 
CCCCCCCC/C=C\CCCCCCCC(N)=O [Oleamide] | 3.6 ± 2.0% | > 200 µM | 
CCCCCCCCCCCCCCCC(=O)NCCO [PEA, palmitoylethanolamide] | 1.3 ± 4.7% | > 200 µM | Binding to Δ^1–28 L-PGDS, DAUDA displacement [2]: did not display any appreciable binding
CCCCC[C@H](O)/C=C/[C@H]1[C@H](O)CC(=O)[C@@H]1C/C=C\CCCC(=O)O [PGE2, prostaglandin E2] | 6.5 ± 1.5% | 128 ± 16 µM | 
CCCCC[C@H](O)/C=C/[C@@H]1[C@@H](C/C=C\CCCC(=O)O)[C@@H](O)C[C@H]1O [PGF2α, prostaglandin F2α] | 2.7 ± 1.7% | 81 ± 9 µM | 
CCCCCC/C=C\CCCCCCCC(=O)O [PLA, palmitoleic acid] | 11.9 ± 2.3% | 3.7 ± 0.5 µM | 
CCCCC[C@H](O)/C=C/[C@@H]1[C@@H](C/C=C\CCCC(=O)NCCO)[C@@H](O)C[C@H]1O [Prostamide F2α] | 0.1 ± 2.6% |  | Ki [2, 5]: > 200 µM; Binding to Δ^1–28 L-PGDS, DAUDA displacement [2]: not found to bind with any appreciable affinity
O=C(O)C1[C@H](c2ccccc2)C(C(=O)Oc2cccc3ccccc23)[C@H]1c1ccccc1 (some centres unmarked) [SBFI-26] | 33.3 ± 2.2% |  | Ki [2, 5]: 3 ± 0.5 µM
CCCCCc1cc(O)c2c(c1)OC(C)(C)[C@@H]1CCC(C)=C[C@@H]21 [THC, Δ^9-tetrahydrocannabinol] | 14.0 ± 2.2% |  | Ki [2, 5]: 175 ± 26 µM
CCCCCc1cc(O)c2c(c1)OC(C)(C)[C@@H]1CCC(C(=O)O)=C[C@@H]21 [THC-COOH, 11-nor-9-carboxy-Δ^9-tetrahydrocannabinol] | 15.6 ± 1.3% |  | Ki [2, 5]: 7.8 ± 1.7 µM; Ki ([2]; DAUDA displacement): 7.8 ± 1.7 µM
CC1=C(/C=C/C(C)=C/C=C/C(C)=C/C(=O)O)C(C)(C)CCC1 [all-trans retinoic acid] | 71.1 ± 1.4% |  | Kd [4]: 0.29 µM
prostaglandin E2-glyceryl ester [PGE2-GE] | 15.1 ± 1.7% |  | Ki [2, 5]: 11.2 ± 1.2 µM
